Assay results published in ChEMBL document CHEMBL4033780, “Lipidated Brartemicin Analogues Are Potent Th1-Stimulating Vaccine Adjuvants” (J Med Chem, 2018).
Active and inactive are the calls of the source. The rule behind the calls is not given here.

Experiments:
Mus musculus [1] = organism: Mus musculus; test: Adjuvant activity in immunized C57BL/6 mouse assessed as increase in OVA-specific IgG production in serum at 0.3 umol treated with ovalbumin for 7 days followed by stimulation with OVA for 7 days and restimulation with OVA measured 24 to 48 hrs post OVA challenge; format: functional
In short: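 Sera were taken on days 0, 7 and 14 from C57BL/6 mice sensitized s.c. with emulsion containing OVA 200 μg ± adjuvant 0.3 μmol and footpad-challenged with OVA on day 7. OVA-specific IgG, IgG1, IgG2b and IgG2c were measured by ELISA with HRP-coupled anti-mouse secondaries. EC50 was taken from absorbance at 450 nm plotted against log serum concentration.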

[2] = biological target: T1, C-type lectin domain family 4 member E (Mus musculus) (UniProt Q9R0Q8); test: Agonist activity at mincle in wild type C57BL/6 mouse GM-CSF derived BMDM assessed as increase in IL-6 release at 0.1 to 1 nmol after 24 hrs by sandwich ELISA
T1 sequence (whole entry): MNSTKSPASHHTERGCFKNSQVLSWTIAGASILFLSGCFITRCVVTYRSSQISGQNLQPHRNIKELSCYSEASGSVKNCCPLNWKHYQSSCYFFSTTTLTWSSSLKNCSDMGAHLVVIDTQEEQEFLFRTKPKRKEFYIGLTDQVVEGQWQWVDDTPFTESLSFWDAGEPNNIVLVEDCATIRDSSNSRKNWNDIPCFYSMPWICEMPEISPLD
In short: (§1)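 Wild-type or Mincle−/− C57BL/6 bone marrow was cultured 8 days with GM-CSF 50 ng/mL in complete RPMI. Macrophages were detached with Acutase and seeded on ligand-coated plates (0.1 or 1 nmol/well); LPS 100 ng/mL was used as comparator. Supernatant was taken at 24 h and TNF, IL-6, IL-1β and MIP-2 measured by sandwich ELISA. Representative of three experiments in triplicate (±SD).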

[3] = biological target: T1, C-type lectin domain family 4 member E (Mus musculus); test: Agonist activity at mincle in wild type C57BL/6 mouse GM-CSF derived BMDM assessed as increase in MIP2 release at 0.1 to 1 nmol after 24 hrs by sandwich ELISA; in short: as §1
Th17 = test: Immunostimulatory activity in OT-2 TCR transgenic mouse CD4+ Th17 cells co-cultured with C57BL/6 mouse BMDM assessed as increase in ovalbumin-specific IL-17 release at 0.1 nmol after 48 hrs by ELISA; format: functional, cell-based
In short: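 OT-II CD4+ T cells (1×10^5) were cocultured with GM-CSF bone-marrow cells (1×10^4) on wells coated with glycolipid 0.1 nmol/well or isopropanol only, with OVA323–339 peptide at 0, 0.1 or 1 μM. Supernatant was collected after 48 h and IFN-γ and IL-17 measured by ELISA. Representative of two experiments in triplicate (±SD).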

[4] = biological target: T2, C-type lectin domain family 4 member E (Homo sapiens) (UniProt Q9ULY5); test: Binding affinity to recombinant human mincle extracellular domain fused with human IgG Fc expressed in HEK293T cells at 0.1 nmol by ELISA; format: cell-based; details: HEK-293T
T2 sequence (whole entry): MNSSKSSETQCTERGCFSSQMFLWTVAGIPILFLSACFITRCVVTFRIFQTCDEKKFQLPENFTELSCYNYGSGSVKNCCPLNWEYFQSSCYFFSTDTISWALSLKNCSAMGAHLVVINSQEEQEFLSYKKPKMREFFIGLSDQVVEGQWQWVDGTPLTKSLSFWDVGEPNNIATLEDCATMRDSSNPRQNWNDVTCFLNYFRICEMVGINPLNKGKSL

[5] = biological target: T2, C-type lectin domain family 4 member E (Homo sapiens); test: Agonist activity at human mincle coupled with FcRgamma expressed in 2B4-NFAT-GFP reporter cells after 18 hrs by flow cytometric analysis; format: cell-based
In short: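 2B4 NFAT-GFP reporter cells expressing mouse or human Mincle plus FcRγ were placed on plates coated with ligand at 0.01, 0.1 or 1 nmol/well; cells expressing FcRγ only served as negative control. Ligand was coated from isopropanol, 0.05 mM, and solvent evaporated. After 18 h, cells were harvested, stained with propidium iodide and GFP read by flow cytometry. Mean of three experiments in duplicate (±SEM).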

BMDM = test: Immunostimulatory activity in mincle-/- C57BL/6 mouse GM-CSF derived BMDM assessed as increase in IL-6 release at […] after 24 hrs by sandwich ELISA method; format: functional, cell-based; in short: as §1
Mus musculus [6] = organism: Mus musculus; test: Adjuvant activity in immunized C57BL/6 mouse assessed as increase in OVA-specific IgG2b production in serum at 0.3 umol treated with ovalbumin for 7 days followed by stimulation with OVA for 7 days and restimulation with OVA measured 24 to 48 hrs post OVA challenge; format: functional

Activity [2]: Active | Activity [3]: Active | Activity [4]: Active | Activity [5]: Dose-dependent effect
Compound: CCCCCCCCCCCCCCCCCCOc1ccc(C(=O)OC[C@H]2O[C@H](O[C@H]3O[C@H](COC(=O)c4ccc(OCCCCCCCCCCCCCCCCCC)cc4O)[C@@H](O)[C@H](O)[C@H]3O)[C@H](O)[C@@H](O)[C@@H]2O)c(O)c1
Activity (Mus musculus [1]): Active | Activity (Th17): Active | Activity (BMDM): inactive | Activity (Mus musculus [6]): Active
